# ChEMBL document CHEMBL1165950, “Design and synthesis of new potent anticancer pyrazoles with high FLT3 kinase inhibitory selectivity” (Bioorg Med Chem, 2010)
# What was measured:
# Type in all cases: functional
# NCI-H522 = assay: Cytotoxicity against human NCI-H522 cells assessed as cell growth at 100 nM after 48 hrs by sulforhodamine B assay; conditions: NCI-H522, 48 h, read-out: Activity
# COLO 205 = assay: Cytotoxicity against human COLO205 cells assessed as cell growth at 100 nM after 48 hrs by sulforhodamine B assay; conditions: COLO 205, 48 h, read-out: Activity
# HT-29 = assay: Cytotoxicity against human HT-29 cells assessed as cell growth at 100 nM after 48 hrs by sulforhodamine B assay; conditions: HT-29, 48 h, read-out: Activity
# MDA-MB-468 = assay: Cytotoxicity against human MDA-MB-468 cells assessed as cell growth at 10 uM after 48 hrs by sulforhodamine B assay; conditions: MDA-MB-468, 48 h, read-out: Activity
# OVCAR-8 = assay: Cytotoxicity against human OVCAR8 cells assessed as cell growth at 100 nM after 48 hrs by sulforhodamine B assay; conditions: OVCAR-8, 48 h, read-out: Activity
# SK-OV-3 = assay: Cytotoxicity against human SKOV3 cells assessed as cell growth at 100 nM after 48 hrs by sulforhodamine B assay; conditions: SK-OV-3, 48 h, read-out: Activity
# ACHN = assay: Cytotoxicity against human ACHN cells assessed as cell growth at 100 nM after 48 hrs by sulforhodamine B assay; conditions: read-out: Activity
# Method in brief: (§1)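 NCI-60 five-dose screen. Cells were grown in RPMI 1640 with 5% FBS and 2 mM L-glutamine, plated at 5000–40,000 cells/well and preincubated for 24 h. Time-zero plates were TCA-fixed. DMSO-solubilized drug was added at five concentrations (10-fold or ½-log serial dilutions) for 48 h at 37 °C, 5% CO2. Cells were TCA-fixed, stained with 0.4% SRB and read at 515 nm. Percent growth used time-zero, control and test absorbances.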
# HL-60(TB) [1] = assay: Cytotoxicity against human HL-60(TB) cells assessed as cell growth at 1 uM after 48 hrs by sulforhodamine B assay; conditions: HL-60, 48 h, read-out: Activity
# Method in brief: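 NCI 60-cell panel. Cells are grown in RPMI 1640 with 5% FBS and 2 mM L-glutamine, seeded at 5000–40,000 cells/well according to doubling time, and preincubated 24 h. Time-zero plates are TCA-fixed. Compound from DMSO stock is given at five 10-fold or 1/2-log concentrations for 48 h at 37 °C, 5% CO2. Suspension cells are fixed with 80% TCA (final 16%) and SRB-stained, with absorbance at 515 nm. Percent growth is derived from Tz, control and test readings.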
# IGROV-1 [2] = assay: Cytotoxicity against human IGROV1 cells assessed as cell growth at 10 uM; conditions: read-out: Activity
# Method in brief: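 Single-dose NCI-60 screen at 10 µM. Cells were grown in RPMI 1640 with 5% FBS and 2 mM L-glutamine, then treated for 48 h at 37 °C. Protein was measured by SRB staining with absorbance at 515 nm. Percentage growth was recorded, and inhibition percentage was calculated as 100 minus growth percentage.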
# OVCAR-3 = assay: Cytotoxicity against human OVCAR-3 cells assessed as cell growth at 10 uM; conditions: read-out: Activity
# Method in brief: (§2)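 NCI-60 screen: cells grown in RPMI 1640 with 5% FBS and 2 mM L-glutamine, plated at 5000–40,000 cells/well according to doubling time, and preincubated 24 h at 37 °C, 5% CO2. The single 10 µM dose (DMSO stock) was added, then incubated 48 h. Cells were TCA-fixed and stained with 0.4% SRB, read at 515 nm, and growth % calculated against time-zero and control plates.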
# HCT-15 = assay: Cytotoxicity against human HCT15 cells assessed as cell growth at 1 uM after 48 hrs by sulforhodamine B assay; conditions: HCT-15, 48 h, read-out: Activity
# SF-295 = assay: Cytotoxicity against human SF295 cells assessed as cell growth at 1 uM after 48 hrs by sulforhodamine B assay; conditions: SF-295, 48 h, read-out: Activity
# SF-268 [3] = assay: Cytotoxicity against human SF268 cells assessed as cell growth at 0.01 uM after 48 hrs by sulforhodamine B assay; conditions: SF-268, 48 h, read-out: Activity
# SK-MEL-5 = assay: Cytotoxicity against human SK-MEL-5 cells assessed as cell growth at 0.01 uM after 48 hrs by sulforhodamine B assay; conditions: SK-MEL-5, 48 h, read-out: Activity
# A498 [4] = assay: Cytotoxicity against human A498 cells assessed as cell growth at 0.01 uM after 48 hrs by sulforhodamine B assay; conditions: A498, 48 h, read-out: Activity; method in brief: as §1
# UO-31 = assay: Cytotoxicity against human UO31 cells assessed as cell growth at 0.001 uM after 48 hrs by sulforhodamine B assay; conditions: UO-31, 48 h, read-out: Activity
# A498 [5] = assay: Growth inhibition of human A498 cells after 48 hrs by sulforhodamine B assay; conditions: A498, 48 h
# Method in brief: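 NCI five-dose SRB assay in RPMI 1640 with 5% FBS and 2 mM L-glutamine. Cells were preincubated 24 h, then exposed 48 h at 37 °C to five concentrations (10-fold or half-log serial dilutions from DMSO stocks). TCA fixation, SRB staining, and absorbance at 515 nm followed. IC50 was taken where [(Ti−Tz)/(C−Tz)]×100 = 50, with Tz as time-zero cell density.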
# HL-60(TB) [6] = assay: Cytotoxicity against human HL-60(TB) cells assessed as cell growth at 10 uM; conditions: read-out: Activity
# Method in brief: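 NCI 60-cell panel screen at a single concentration of 10 µM. Cells are grown in RPMI 1640 with 5% FBS and 2 mM L-glutamine and read by SRB protein staining at 515 nm. Percent growth is measured relative to time-zero and untreated controls; inhibition % is 100 minus growth %.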
# OVCAR-5 [7] = assay: Cytotoxicity against human OVCAR5 cells assessed as cell growth at 1 uM after 48 hrs by sulforhodamine B assay; conditions: OVCAR-5, 48 h, read-out: Activity
# SW-620 = assay: Cytotoxicity against human SW620 cells assessed as cell growth at 10 uM; conditions: read-out: Activity; method in brief: as §2
# SF-268 [8] = assay: Cytotoxicity against human SF268 cells assessed as cell growth at 10 uM; conditions: read-out: Activity; method in brief: as §2
# SR = assay: Cytotoxicity against human SR cells assessed as cell growth at 10 uM after 48 hrs by sulforhodamine B assay; conditions: read-out: Activity
# IGROV-1 [9] = assay: Cytotoxicity against human IGROV1 cells assessed as cell growth at 10 uM after 48 hrs by sulforhodamine B assay; conditions: IGROV-1, 48 h, read-out: Activity
# OVCAR-5 [10] = assay: Cytotoxicity against human OVCAR5 cells assessed as cell growth at 10 uM after 48 hrs by sulforhodamine B assay; conditions: OVCAR-5, 48 h, read-out: Activity
structure (smiles),measurement,setting,value
COc1cc(C)cc(-c2nn(CC#N)cc2-c2ccnc(-c3ccc(N(C)C)cc3)c2)c1,growth at 0.1 µM,NCI-H522,-39%
same,growth at 0.1 µM,COLO 205,-15%
same,growth at 0.1 µM,HT-29,25%
same,growth at 10 µM,MDA-MB-468,-63%
same,growth at 0.1 µM,OVCAR-8,32%
same,growth at 0.1 µM,SK-OV-3,-6%
same,growth at 0.1 µM,ACHN,29%
same,growth at 1 µM,HL-60(TB) [1],-1%
same,growth at 10 µM,IGROV-1 [2],13.1%
same,growth at 10 µM,OVCAR-3,2.79%
same,growth at 1 µM,HCT-15,-1%
same,growth at 1 µM,SF-295,-7%
same,growth at 0.01 µM,SF-268 [3],90%
same,growth at 0.01 µM,SK-MEL-5,104%
same,growth at 0.01 µM,A498 [4],88%
same,growth at 0.001 µM,UO-31,90%
same,GI50,A498 [5],246 nM
same,LC50,A498 [5],> 100000 nM
same,TGI,A498 [5],818 nM
same,growth at 10 µM,HL-60(TB) [6],1.48%
same,growth at 1 µM,OVCAR-5 [7],31%
same,growth at 10 µM,SW-620,21.9%
same,growth at 10 µM,SF-268 [8],24.5%
same,growth at 10 µM,SR,8%
same,growth at 10 µM,IGROV-1 [9],-6%
same,growth at 10 µM,OVCAR-5 [10],15%
